Screening results: PubChem, several laboratories
KCC2 mod: KCC2 (human) Cl- transport modulation; Q9H2X9; KCC2 cells, thallium flux FluoZin-2 fluorescence; B-score of Tl+ flux slope (higher = more flux/activation; lower = inhibition) at 10 µM; hit rate 2.2% among 190,000; AID 1456;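 active means thallium flux slope and its plate-corrected score both differing from the plate sample mean at a set confidence after two filtering rounds, in either direction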;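 further: slope of fluorescence scaled to starting intensity during 10 to 20 s after thallium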
Target sequence (Q9H2X9 whole entry, looked up): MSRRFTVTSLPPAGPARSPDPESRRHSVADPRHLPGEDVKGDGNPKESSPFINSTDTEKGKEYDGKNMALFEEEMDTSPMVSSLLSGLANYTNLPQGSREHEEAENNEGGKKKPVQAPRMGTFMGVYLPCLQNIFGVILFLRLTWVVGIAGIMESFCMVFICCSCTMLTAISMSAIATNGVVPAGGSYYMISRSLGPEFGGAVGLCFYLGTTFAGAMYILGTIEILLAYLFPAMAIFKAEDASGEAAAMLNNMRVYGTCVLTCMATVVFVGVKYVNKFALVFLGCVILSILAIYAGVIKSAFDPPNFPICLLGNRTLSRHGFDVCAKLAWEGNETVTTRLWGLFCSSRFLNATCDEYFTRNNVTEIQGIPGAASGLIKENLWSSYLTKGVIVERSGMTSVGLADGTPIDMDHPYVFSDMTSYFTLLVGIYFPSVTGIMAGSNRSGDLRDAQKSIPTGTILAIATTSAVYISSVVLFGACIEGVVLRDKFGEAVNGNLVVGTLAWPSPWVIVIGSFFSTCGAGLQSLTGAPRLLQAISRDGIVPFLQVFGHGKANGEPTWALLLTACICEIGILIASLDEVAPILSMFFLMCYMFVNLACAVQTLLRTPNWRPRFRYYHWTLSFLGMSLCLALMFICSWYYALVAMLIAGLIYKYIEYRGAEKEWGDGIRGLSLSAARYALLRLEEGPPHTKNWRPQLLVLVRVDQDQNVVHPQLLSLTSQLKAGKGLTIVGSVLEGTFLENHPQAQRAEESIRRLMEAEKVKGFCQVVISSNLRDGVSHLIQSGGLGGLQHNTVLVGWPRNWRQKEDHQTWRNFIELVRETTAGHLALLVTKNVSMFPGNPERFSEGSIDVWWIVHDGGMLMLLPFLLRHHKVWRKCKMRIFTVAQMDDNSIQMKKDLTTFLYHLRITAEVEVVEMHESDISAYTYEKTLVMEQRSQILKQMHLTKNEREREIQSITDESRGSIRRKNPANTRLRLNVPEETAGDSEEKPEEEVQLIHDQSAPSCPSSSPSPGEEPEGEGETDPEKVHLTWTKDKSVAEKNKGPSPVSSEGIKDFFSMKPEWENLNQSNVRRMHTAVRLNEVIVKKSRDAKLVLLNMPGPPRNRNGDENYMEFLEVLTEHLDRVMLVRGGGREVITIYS
KCNQ1 block: blocks the human KCNQ1 potassium channel; P51787; CHO-K1 KCNQ1, FluxOR thallium flux fluorescence; active compounds read high; B-score at 10 µM; hit rate 1.3% among 310,000; AID 2642;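 active means compounds whose thallium flux B-score, printed positive for inhibition, exceeds three library SD while starting fluorescence stays within three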;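 further: channel opened by potassium depolarization with thallium stimulus after 20 min compound exposure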
Mot1-301 SUMO: inhibitors of SUMOylation pathway: yeast Mot1-301 growth rescue | S. cerevisiae Mot1-301 growth rescue, ATP luminescence, 38.5C; percent above DMSO median, 100 means doubled | growth rescue, % at 18.8 µM | hit rate 1% among 320,000 | AID 2716;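 active means every valid replicate shows activation above 250% relative to neutral control wells; inactive means the rest, any valid replicate at or below 250%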
hERG protect: shields human hERG channel from block by proarrhythmic agents. hit rate 0.51% among 310,000. Q12809. activation (rescue from dofetilide block), less the hit threshold, % at 10 µM. CHO-hERG, FluxOR thallium flux, dofetilide IC70 present;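 active means activation above the mean of controls blocked by dofetilide plus 5 SD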;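 further: thallium influx through hERG after potassium depolarization seen as dye fluorescence rise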
KCNQ1 pot: human KCNQ1 channel potentiation or activation; CHO-K1 KCNQ1, thallium flux FluxOR fluorescence; active compounds read high; P51787; hit rate 0.35% among 310,000; B-score at 10 µM; AID 2648;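 active means fluorescence ratio B-score, a plate-corrected score, at least three library SD, with initial intensity B-score within 5 SD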
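Assay system: stable KCNQ1 CHO-K1 line; medium: assay buffer, equal DMSO in all wells; timing: 90 min dye loading and 20 min compound exposure, both at room temperature; technique: kinetic FluxOR thallium fluorescence, 10-s 1-Hz baseline, 110-s post-stimulus read; read-out basis: B score of baseline-normalized fluorescence ratio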
AI-2 QS mod: modulators of Vibrio harveyi AI-2 quorum sensing system; Vibrio harveyi JMH597 AI-2 luminescence/OD600 ratio, 9 h; active compounds read low; strain lacks LuxN and CqsS sensors; 0 = neutral-control median; AID 2094; hit rate 0.4% among 300,000; activity change, % at 7.5 µM; in the data active means activity change below about -75%, passing the limit was not always enough; inconclusive means no clear call, values can overlap the other calls;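 further: luminescence divided by OD600 gain over 9 h not by final OD600 alone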
KCC2 sec1: confirmation of human KCC2 transport modulators; shares compounds with KCC2 mod; HEK293-KCC2, thallium flux, FluoZin2 fluorescence; active compounds read high; normalised thallium flux (F/F0 slope) at 10 µM; hit rate 15% among 3,700;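 active means thallium flux slope above the same plate's solvent-only control mean plus 3 SD; inconclusive means the two replicate wells disagree; inactive means no significant difference from solvent-only control wells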
KCC2 bumet counter: thallium flux despite bumetanide block in KCC2 cells, secondary assay 3. hit rate 49% among 3,700. normalized thallium flux at 10 µM. HEK293-KCC2 + bumetanide/ouabain, thallium flux FluoZin2; active compounds read high. shares compounds with KCC2 mod;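 active means thallium entry rate above the same plate's blocked-transporter control wells by more than 3 SD; inconclusive means the two repeat wells disagree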;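 further: raw slope of fluorescence over initial fluorescence between 10 and 20 s after thallium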
KCC2 secondary2: confirmation of human KCC2 transport modulators | AID 1715 | hit rate 23% among 3,700 | shares compounds with KCC2 mod | HEK293-KCC2, thallium flux FluoZin2 fluorescence; actives lie on both sides; F/F0 rise rate, 10–20 s post-thallium | normalized thallium flux at 10 µM;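 active means thallium flux slope more than 3 SD above or below the plate's solvent-only control mean, mostly below; inconclusive means the two repeat wells disagreed; inactive means no significant shift from solvent-only controls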
HEK counter1: counter-screen for KCC2 modulators: effect in parental HEK293 cells; shares compounds with KCC2 mod; thallium flux FluoZin2, ouabain; baseline-ratio fluorescence slope, 10–20 s after thallium; thallium flux rate (normalised fluorescence) at 10 µM; hit rate 46% among 3,700;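 active means thallium flux rate significantly above the same plate's solvent-only control wells, beyond their mean plus 3 SD; inconclusive means the two replicate wells gave conflicting results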
KCC2 retest ouab: KCC2 (human) modulation, ouabain retest. shares compounds with KCC2 mod. HEK293-KCC2, thallium flux FluoZin2 fluorescence; bidirectional: low = inhibitor, high = activator. raw Tl+ flux slope (below DMSO = inhibition, above = activation) at 10 µM. hit rate 48% among 3,700;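 active means thallium flux slope beyond 3 SD from same-plate DMSO control mean in most replicates, usually higher, sometimes lower; inconclusive means repeat tests gave conflicting results; inactive means no significant difference from controls in most replicates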;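 further: slope of initial-normalized fluorescence between seconds 10 and 20 after thallium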
HEK counter2: parental HEK flux effect, counter-screen 2; shares compounds with KCC2 mod; HEK293 parental, thallium flux FluoZin-2 fluorescence slope; AID 1718; hit rate 33% among 3,700; thallium flux slope at 10 µM;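 active means thallium flux slope above the same plate's solvent-control mean plus 3 SD in both duplicate wells; inconclusive means duplicate wells that disagreed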;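 further: run without ouabain in cells lacking the KCC2 cotransporter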
Each line names hits and unclear results; the compound was inactive in the other large screens (follow-up assays come after a bar, where shown). In the library only some 4.2% were active in any assay of this set; here they are far more common.

O=C(Nc1ccccc1)N1CCCC(c2nc(-c3cccs3)no2)C1 (configuration not stated)	none
CN1/C(=C\C(=O)c2cccnc2)C(C)(C)c2ccccc21	none
Cc1cccc(NC(=S)N/N=C/c2cccn2Cc2ccc(F)cc2)c1	KCC2 mod 6.26 | KCC2 sec1 inactive | KCC2 bumet counter 0.00879 | KCC2 secondary2 inconclusive | HEK counter1 inactive | KCC2 retest ouab inactive | HEK counter2 inactive
CC(C)(C)NC(=O)C(=O)NNC(=O)c1ccccc1	KCC2 mod 3.69 | KCC2 sec1 0.0187 | KCC2 bumet counter 0.034 | KCC2 secondary2 inactive | HEK counter1 0.0172 | KCC2 retest ouab inactive | HEK counter2 0.0118
Cc1ccc(/C=C(\CCC(=O)O)c2nc3ccccc3s2)cc1[N+](=O)[O-]	KCC2 mod -6.9 | KCC2 sec1 inactive | KCC2 bumet counter inactive | KCC2 secondary2 0.0216 | HEK counter1 0.00583 | KCC2 retest ouab 0.01 | HEK counter2 inconclusive
Fc1ccc(NC(=S)NNc2ncc(C(F)(F)F)cc2Cl)c(F)c1	KCC2 mod 52.6 | KCC2 sec1 inactive | KCC2 bumet counter 0.0382 | KCC2 secondary2 inconclusive | HEK counter1 0.0321 | KCC2 retest ouab 0.0353 | HEK counter2 0.0222
Cc1c(C(=O)OCC(=O)NCC2CCCO2)cccc1[N+](=O)[O-] (configuration not stated)	none
Oc1cccc2ccc(/C=C/c3cccs3)nc12	KCC2 mod 15 | KCC2 sec1 inactive | KCC2 bumet counter 0.019 | KCC2 secondary2 inactive | HEK counter1 0.013 | KCC2 retest ouab inconclusive | HEK counter2 inactive
Cc1ccc(CCc2nnc(SCC(=O)Nc3cc(Cl)ccc3Cl)n2-c2ccccc2)o1	KCC2 mod -4.74 | KCC2 sec1 inactive | KCC2 bumet counter inactive | KCC2 secondary2 inactive | HEK counter1 inactive | KCC2 retest ouab inactive | HEK counter2 inactive
O=c1cc(-c2ccccc2)nc2cc(-c3ccco3)[nH]n12	KCC2 mod 3.9 | KCC2 sec1 inconclusive | KCC2 bumet counter 0.014 | KCC2 secondary2 inactive | HEK counter1 0.011 | KCC2 retest ouab inconclusive | HEK counter2 inactive
O=C(CSc1ccccc1C(=O)NCc1ccccc1)NC1CCCCCCC1	KCC2 mod -4.01 | KCC2 sec1 inactive | KCC2 bumet counter inconclusive | KCC2 secondary2 0.0212 | HEK counter1 inactive | KCC2 retest ouab inconclusive | HEK counter2 inactive
CC(NCC1(N2CCOCC2)CCCCC1)C(=O)Nc1ccc(Cl)cc1Cl (configuration not stated)	none
CC1CCCCC1NC(=O)COC(=O)COc1ccccc1F (configuration not stated)	none (no result: KCC2 mod, KCNQ1 block, hERG protect, KCNQ1 pot, AI-2 QS mod)
O=C(N1CCOCC1)N1CCN(C(=O)N2CCOCC2)CC1	none (no result: KCNQ1 block, Mot1-301 SUMO, hERG protect, KCNQ1 pot, AI-2 QS mod)
